A selection: hits, their analogues and other compounds. The true share with any hit is near 2.8%.
PAFAH1B2 inh = blocks human PAF acetylhydrolase 1b catalytic subunit 2; P68402; recombinant PAFAH1B2, FP-rhodamine activity probe, fluorescence polarization; inhibition, % at 3.39 µM; 340,000 compounds, 1.2% hits; AID 492953;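 active means inhibition above the mean of all tested compounds plus 3 SD, cut at about 24% in these data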;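 further: 0% = enzyme with DMSO and 100% = wells lacking PAFAH1B2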
Target sequence (P68402 whole entry, looked up): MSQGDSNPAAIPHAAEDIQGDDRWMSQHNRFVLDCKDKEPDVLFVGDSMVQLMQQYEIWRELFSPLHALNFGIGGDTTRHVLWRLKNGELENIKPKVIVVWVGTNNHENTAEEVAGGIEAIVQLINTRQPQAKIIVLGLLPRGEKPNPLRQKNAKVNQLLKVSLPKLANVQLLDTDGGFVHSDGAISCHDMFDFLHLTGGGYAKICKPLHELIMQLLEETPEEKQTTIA
HTRA1 inhibitor = HTRA1 (human) protease inhibition; Q92743; recombinant HTRA1, FP-rhodamine activity-based probe, fluorescence polarization; inhibition, % at 5.96 µM; 340,000 compounds, 0.5% hits; AID 504803; in the data active means inhibition above about 36%;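 further: 0% = enzyme with DMSO and 100% = wells lacking enzyme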
pPAFAH FP inh = inhibitors of human plasma PAF acetylhydrolase (pPAFAH). recombinant pPAFAH, FP-rhodamine probe fluorescence polarization. AID 463082. 330,000 compounds, 1.5% hits. inhibition, % at 3.39 µM;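 active means inhibition above the mean inhibition across the screen plus 3 SD, cut at about 25% in these data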;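 further: inhibitors block binding of the rhodamine activity-based probe so polarization drops; 0% = enzyme with DMSO and 100% = wells lacking pPAFAH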
PAFAH1B3 FP inh = blocks human PAF acetylhydrolase 1B catalytic subunit 3 | 340,000 compounds, 0.28% hits | AID 492972 | inhibition, % at 3.39 µM | recombinant PAFAH1B3, FP-rhodamine probe, fluorescence polarization;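 active means inhibition above the screen-wide average of all tested compounds plus 3 SD, cut at about 25% in these data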;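 further: 0% = enzyme with DMSO only and 100% = wells lacking PAFAH1B3 protein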
Target sequence (Q15102 whole entry, looked up): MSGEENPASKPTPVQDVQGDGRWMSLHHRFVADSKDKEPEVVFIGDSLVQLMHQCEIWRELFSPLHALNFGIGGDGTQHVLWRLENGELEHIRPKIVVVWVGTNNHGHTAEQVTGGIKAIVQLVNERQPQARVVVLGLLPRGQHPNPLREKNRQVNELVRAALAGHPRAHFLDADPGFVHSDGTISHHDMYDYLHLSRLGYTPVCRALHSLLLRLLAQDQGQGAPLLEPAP
PAFAH2 inh = PAFAH2 (human) inhibition | recombinant PAFAH2, FP-rhodamine activity probe, fluorescence polarization | inhibition, % at 3.39 µM | 340,000 compounds, 0.99% hits;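 active means inhibition above the mean over all tested compounds plus 3 SD, cut at about 30% in these data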;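 further: inhibitors block probe labeling of enzyme so polarization drops; 0% = enzyme with DMSO and 100% = wells lacking PAFAH2 protein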
mABHD4 FP = inhibits mouse alpha/beta hydrolase domain 4; 370,000 compounds, 0.54% hits; inhibition, % at 8.92 µM; Q8VD66; purified mABHD4, FP-Rh probe fluorescence polarization;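 active means inhibition exceeding the mean over every tested compound plus 3 SD, cut at about 30% in these data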;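 further: 0% = plate median of compound wells and 100% = S159A mutant with DMSO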
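System: mouse ABHD4 enzyme, wild type / Medium: HEPES pH 7.0, NaCl, Pluronic buffer / Reagent: FP-Rh activity-based fluorescent probe / Control set: S159A mutant high control, sample median low control / Detection: fluorescence polarization with parallel and perpendicular emission, 525/598 nm / Schedule: 45 min + 60 min at 25 °C / Compound dosing: 8.92 µM, single dose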
* hit, by the source's call; . = no result given.

SMILES	PAFAH1B2 inh	HTRA1 inhibitor	pPAFAH FP inh	PAFAH1B3 FP inh	PAFAH2 inh	mABHD4 FP
Cc1ccc2c(c1)cc1c(=O)n(CC(=O)N3CCC4(CC3)OCCO4)nc(C)n12	4	6	26*	10	-4	4
CCCOc1ccccc1C1SCC(=O)Nc2c1c(=O)[nH]n2C(C)CCC (stereo not given)	2	-3	-3	9	5	1
FC(F)(F)c1cccc(-n2nnnc2C2(N3CCOCC3)CCCCC2)c1	31*	-11	-1	7	-4	-3
O=C(CN1C(=O)[C@@H](Cc2ccccc2)N=C(c2ccccc2)c2ccccc21)NC1CCCCC1	.	.	.	.	.	-2
O=C(N/N=C/c1c(O)n(CCc2ccccc2)c(=O)[nH]c1=O)c1ccccc1O	9	35	22	13	4	39*
O=C1NC(=O)C(=Cc2ccc(Oc3ccc([N+](=O)[O-])cc3)cc2)C(=O)N1	7	-5	1	3	4	.
O=c1[nH]c(=S)n(Cc2ccc(F)cc2)c(O)c1C=NCc1cccnc1	28*	-10	6	-5	0	14
CN1OC[C@@H]2CN3C4(C[C@@H]21)c1ccccc1C3(c1ccccc1)c1ccccc14	.	.	.	.	.	0
CNC1(c2ccc(F)cc2)CCCCC1	1	3	.	9	0	-1
CC(C)(C)OC(=O)NCCCCC(N)[P+](=O)O (stereo not given)	.	.	.	.	.	4
NP(=O)(Oc1ccccc1Cl)Oc1ccccc1Cl	24*	16	1	2	-2	5
O=C1NC(=O)N(Cc2ccc(F)cc2)C(=O)/C1=C\c1ccc(N2CCCC2)cc1	7	-10	26*	-3	12	-49
O=C(c1ccc(N2CCCCC2)c([N+](=O)[O-])c1)N1CCC2(CC1)OCCO2	-1	2	34*	3	7	-2
CCc1ccc2nc(N3CCC(C(=O)N4CCC5(CC4)OCCO5)CC3)sc2c1	1	3	29*	4	1	-4
O=C(NC(Cc1ccccc1)P(=O)(O)Oc1ccccc1)OCc1ccccc1 (stereo not given)	.	.	.	.	.	1
COc1cc2c(cc1O)C[C@H]1NCCc3cc4c(c-2c31)OCO4	10	19	25*	18	9	14
CN1C[C@H](CO)C=C2c3cccc4[nH]cc(c34)C[C@H]21	3	16	7	9	5	22
Cc1cc(C)n(-c2ccc(NN=C(C#N)C#N)cc2)n1	1	13	28*	4	7	14
O=C(c1ccc(CNS(=O)(=O)c2ccc(Br)cc2)cc1)N1CCC2(CC1)OCCO2	2	-1	10	6	1	-6
Nc1ccc2cc(Br)ccc2c1	54*	7	8	3	5	2
O=C1CC(=O)N(c2cccc(C(F)(F)F)c2)C(=O)N1	4	-5	2	7	0	-4
Cn1c(O)c(/C=C2\N=c3ccccc3=C2CCNC(=S)NC2CC2)c(=O)n(C)c1=O	56*	-6	0	6	4	-3
O=C(O)c1ccc(-n2c(O)c(/C=C3\C=Nc4ccccc43)c(=O)[nH]c2=O)cc1	4	-4	-1	-2	5	0
Cc1ccc(-c2nc3ccc(Cl)cc3n2OC(=O)N(C)C)cc1	62*	-15	2	6	2	0
COC(=O)C1=C(c2ccc(OC(F)(F)F)cc2)C[C@@H]2CC[C@H]1N2C(=O)NCCNC(C)=O	1	4	-1	-8	6	4
SMILES	PAFAH1B2 inh	HTRA1 inhibitor	pPAFAH FP inh	PAFAH1B3 FP inh	PAFAH2 inh	mABHD4 FP
CCCC(C)n1[nH]c(=O)c2c1NC(=O)CSC2c1ccc(OC)cc1 (stereo not given)	2	3	28*	5	1	1
COc1ccc(CN2C(=O)NC(=O)/C(=C/c3ccc([N+](=O)[O-])s3)C2=O)cc1	33*	34	31*	46*	63*	-82
O=C1NC(=O)N(c2ccccc2)C(=O)/C1=C/c1ccc(Sc2ccccc2)o1	60*	-30	4	6	39*	.
CC(=O)c1c(O)n(-c2cccc(Cl)c2)c(=O)[nH]c1=O (tested in a mixture with another compound)	7	-6	5	0	3	-4
COC(=O)C1C(c2ccc(F)cc2)CC2CCC1N2C (stereo not given)	.	.	.	.	.	7
COc1cccc(N2C(=O)NC(=O)/C(=C/c3ccc([N+](=O)[O-])s3)C2=O)c1	33*	21	33*	46*	49*	-54
Nc1ccc(C2(c3ccc(N)cc3)CCCCC2)cc1	38*	14	9	5	2	6
O=c1[nH]c(=S)n(C2CC2)c(O)c1C=NCC1CCCO1 (stereo not given)	6	4	6	3	-1	-3
